Our source for the MIC90 values is ChEMBL document CHEMBL5055637, “Novel C-3-(N-alkyl-aryl)-aminomethyl rifamycin SV derivatives exhibit activity against rifampicin-resistant Mycobacterium tuberculosis RpoBS522L strain and display a different binding mode at the RNAP β-subunit site compared to rifampicin” (2021).

Assay [1] has as its system Mycobacterium tuberculosis. The assay is described as follows: Antitubercular activity against wild type Mycobacterium tuberculosis H37Rv ATCC 25618 assessed as bacterial growth inhibition measured after 5 days by serial dilution method. The assay is classed as functional. As to conditions: H37Rv ATCC 25618, 120 h, time 5 day. The procedure, abridged:
(§1)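 Strains grown in Middlebrook 7H9 with OADC supplement and 0.05% w/v Tween 80. Compounds tested as 10-point 2-fold serial dilutions. Growth read as OD590 after 5 days in 7H9-OADC-Tw. Levenberg-Marquardt curve fitting gave MIC90, the concentration inhibiting growth by 90% relative to controls. Run in triplicate.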

The subject of assay [2] is Mycobacterium tuberculosis. The assay is described as follows: Antitubercular activity against wild type Mycobacterium tuberculosis HN878 assessed as bacterial growth inhibition measured after 5 days by serial dilution method. Type of assay: functional. As to conditions: HN878, 120 h, time 5 day. The procedure, abridged:
as §1

Converted amounts (≈) assume the structure as drawn.

`CO[C@H]1/C=C/O[C@@]2(C)Oc3c(C)c(O)c4c(O)c(c(CN5CCN(CCO)CC5)c(O)c4c3C2=O)NC(=O)/C(C)=C\C=C\[C@H](C)[C@H](O)[C@@H](C)[C@@H](O)[C@@H](C)[C@H](OC(C)=O)[C@@H]1C`: the MIC90 in assay [1] worked out at 0.034 µM (≈ 0.0286 µg/mL); in assay [2], 0.07 µM (≈ 0.0588 µg/mL).

Consider `CO[C@H]1/C=C/O[C@@]2(C)Oc3c(C)c(O)c4c(O)c(c(CNCc5ccc(S(C)(=O)=O)cc5)c(O)c4c3C2=O)NC(=O)/C(C)=C\C=C\[C@H](C)[C@H](O)[C@@H](C)[C@@H](O)[C@@H](C)[C@H](OC(C)=O)[C@@H]1C`, for which the MIC90 in assay [1] worked out at 0.039 µM (≈ 0.0349 µg/mL); in assay [2] it was 0.096 µM (≈ 0.0859 µg/mL).

Take `CO[C@H]1/C=C/O[C@@]2(C)Oc3c(C)c(O)c4c(O)c(c(CNCc5ccncc5)c(O)c4c3C2=O)NC(=O)/C(C)=C\C=C\[C@H](C)[C@H](O)[C@@H](C)[C@@H](O)[C@@H](C)[C@H](OC(C)=O)[C@@H]1C`: the figures for the MIC90 in assay [1] and in assay [2] were 0.075 µM (≈ 0.0613 µg/mL) and 0.31 µM (≈ 0.254 µg/mL), respectively.

As to `CO[C@H]1/C=C/O[C@@]2(C)Oc3c(C)c(O)c4c(O)c(c(CNCc5ccccc5)c(O)c4c3C2=O)NC(=O)/C(C)=C\C=C\[C@H](C)[C@H](O)[C@@H](C)[C@@H](O)[C@@H](C)[C@H](OC(C)=O)[C@@H]1C`, the MIC90 in assay [1] worked out at 0.097 µM (≈ 0.0792 µg/mL).

`CO[C@H]1/C=C/O[C@@]2(C)Oc3c(C)c(O)c4c(O)c(c(CNCc5cccs5)c(O)c4c3C2=O)NC(=O)/C(C)=C\C=C\[C@H](C)[C@H](O)[C@@H](C)[C@@H](O)[C@@H](C)[C@H](OC(C)=O)[C@@H]1C`: the MIC90 in assay [1] amounted to 0.082 µM (≈ 0.0675 µg/mL); in assay [2], 0.2 µM (≈ 0.165 µg/mL).

With `CO[C@H]1/C=C/O[C@@]2(C)Oc3c(C)c(O)c4c(O)c(c(CNCc5ccco5)c(O)c4c3C2=O)NC(=O)/C(C)=C\C=C\[C@H](C)[C@H](O)[C@@H](C)[C@@H](O)[C@@H](C)[C@H](OC(C)=O)[C@@H]1C`, the MIC90 was 0.09 µM (≈ 0.0726 µg/mL) in assay [1] and 0.45 µM (≈ 0.363 µg/mL) in assay [2].

Turning to `COC(=O)c1ccc(CNCc2c3c(O)c4c(O)c(C)c5c(c4c2O)C(=O)[C@@](C)(O/C=C/[C@H](OC)[C@@H](C)[C@@H](OC(C)=O)[C@H](C)[C@H](O)[C@H](C)[C@@H](O)[C@@H](C)/C=C/C=C(/C)C(=O)N3)O5)cc1`, the MIC90 in assay [1] was determined as 0.12 µM (≈ 0.105 µg/mL); in assay [2], 0.53 µM (≈ 0.464 µg/mL).

Regarding `CO[C@H]1/C=C/O[C@@]2(C)Oc3c(C)c(O)c4c(O)c(c(CNCCc5c[nH]c6ccccc56)c(O)c4c3C2=O)NC(=O)/C(C)=C\C=C\[C@H](C)[C@H](O)[C@@H](C)[C@@H](O)[C@@H](C)[C@H](OC(C)=O)[C@@H]1C`, the MIC90 in assay [1] turned out to be 0.039 µM (≈ 0.0339 µg/mL); in assay [2], 0.39 µM (≈ 0.339 µg/mL).

Turning to `CO[C@H]1/C=C/O[C@@]2(C)Oc3c(C)c(O)c4c(O)c(c(CNCCc5ccc(O)cc5)c(O)c4c3C2=O)NC(=O)/C(C)=C\C=C\[C@H](C)[C@H](O)[C@@H](C)[C@@H](O)[C@@H](C)[C@H](OC(C)=O)[C@@H]1C`, the MIC90 in assay [1] worked out at 0.066 µM (≈ 0.0559 µg/mL); in assay [2], 0.22 µM (≈ 0.186 µg/mL).

As for `NNC(=O)c1ccncc1` [ISONIAZID], the MIC90 in assay [1] stood at 0.28 µM (≈ 0.0384 µg/mL); in assay [2], 0.29 µM (≈ 0.0398 µg/mL).

Turning to `CO[C@H]1/C=C/O[C@@]2(C)Oc3c(C)c(O)c4c(O)c(c(/C=N/N5CCN(C)CC5)c(O)c4c3C2=O)NC(=O)/C(C)=C\C=C\[C@H](C)[C@H](O)[C@@H](C)[C@@H](O)[C@@H](C)[C@H](OC(C)=O)[C@@H]1C` [RIFAMPIN], the MIC90 in assay [1] came out at 0.0045 µM (≈ 0.0037 µg/mL); in assay [2], 0.02 µM (≈ 0.0165 µg/mL).
